Test results taken from ChEMBL document CHEMBL4513216, “Probing the Open Global Health Chemical Diversity Library for Multistage-Active Starting Points for Next-Generation Antimalarials” (ACS Infect Dis, 2020).

Experiment: Toxicity liver stage against HepG2, at 10uM
Assay type: cell-based
Set-up: test concentration 10 uM, cell line HepG2-A16-CD81EGFP
Settings: human, HepG2-A16-CD81EGFP cells; read-out: INHIBITION
Summary of the method: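 Uninfected HepG2-A16-CD81EGFP cells, 3 × 10^3 per well, 1536-well, plated on prespotted compound at 10 μM final, parasite-free screening media added to match infected plates; puromycin 10 μM positive, DMSO 0.5% negative; run in parallel with 48 h PbLuc assay at 37 °C, 5% CO2; viability by CellTiter-Glo luminescence, normalized to controls.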

O=C(NCCCN1CCCC1=O)Nc1ccc(Br)cc1Cl
cytotoxicity at 10 µM: -2.18%

COc1ccc(CCCN(C)C(=O)c2cc(C(C)=O)c[nH]2)cc1OC
cytotoxicity at 10 µM: 2.24%

CN1C[C@@H](N)C[C@H]1c1nc(-c2ccc3c(c2)OCO3)no1
cytotoxicity at 10 µM: -3.75%

CC(=O)N1N=C(c2ccco2)OC1C(=O)NCCc1ccc(F)cc1 (stereo not drawn)
cytotoxicity at 10 µM: -1.92%

O=C(NCC1CCOCC1)c1cc(-c2ccc3c(c2)CCO3)n[nH]1
cytotoxicity at 10 µM: 2.63%

COc1cccc(-c2nc(C)c(C(=O)N[C@H](CO)CCSC)s2)c1
cytotoxicity at 10 µM: 4.63%

CC1CCCN(C(=O)c2nnn(-c3ccc(C(F)(F)F)cc3)n2)C1 (stereo not drawn)
cytotoxicity at 10 µM: -3.43%

COCCN(C)C(=O)c1nc2c(s1)CCCN2C
cytotoxicity at 10 µM: -143%

COCCN(C)C(=O)c1nc2c(s1)CCCN2c1ncccn1
cytotoxicity at 10 µM: -131%

CCS(=O)(=O)N1CC[C@@H]2[C@H](COCC3CC3)CN(C)C(=O)[C@@H]2CC1
cytotoxicity at 10 µM: -4.79%

CS(=O)(=O)N1CCc2sc(C(=O)NCCc3ccccn3)cc21
cytotoxicity at 10 µM: -0.464%

CC1CCc2nc(O)c(C(=O)NCCCN3CCN(C)CC3)cc2C1 (stereo not drawn)
cytotoxicity at 10 µM: -11.6%

Cc1csc(CCNC(=O)c2cc3c(nc2O)CCC(C)C3)n1 (stereo not drawn)
cytotoxicity at 10 µM: -3.91%

O=C(Cc1ccsc1)NCC1OCCc2cn(CC3CC3)nc21 (stereo not drawn)
cytotoxicity at 10 µM: 9.77%

Cc1nc(=O)c2ccccc2n1C1=CCN(CC(=O)N2CCCC2)CC1
cytotoxicity at 10 µM: -7.45%

NC(=O)c1cnc(NC2CC2)nc1CCNC(=O)Cc1ccccc1
cytotoxicity at 10 µM: 4.44%

Cc1nc(C(=O)N2CCOC(Cc3ccccc3)C2)co1 (stereo not drawn)
cytotoxicity at 10 µM: -3.24%

NCCn1nc(C2CCN(Cc3ccccc3Cl)C2)c2nccnc21 (stereo not drawn)
cytotoxicity at 10 µM: -14.9%

CN(CCCOc1ccccc1)S(=O)(=O)N1CCOCC1
cytotoxicity at 10 µM: 4.38%

CC(SCCC(=O)NC(N)=O)c1c(F)cccc1F (stereo not drawn)
cytotoxicity at 10 µM: 6.93%

CC(C)CC1(C(=O)NCc2nncn2C2CC2)CCC1
cytotoxicity at 10 µM: -1.22%

CS(=O)(=O)NCc1ccc(C(=O)NCc2ccc3c(c2)CCC3)o1
cytotoxicity at 10 µM: -5.61%

Cc1noc(CCCC(=O)N(CC2CCOC2)C2CC2)n1 (stereo not drawn)
cytotoxicity at 10 µM: 13%

CN(c1ncccc1C#N)C1CCN(CCc2ccccn2)CC1
cytotoxicity at 10 µM: 0.926%

Cc1ccc(S(C)(=O)=O)cc1NCC(=O)NCCC1=CCCCC1
cytotoxicity at 10 µM: 0.846%

CC(C)(C)CC(NC(=O)N1CCS(=O)(=O)CC1)C(F)(F)F (stereo not drawn)
cytotoxicity at 10 µM: 0.106%

CC(C)(C)CC(NC(=O)N1CCC(C(N)=O)CC1)C(F)(F)F (stereo not drawn)
cytotoxicity at 10 µM: -1.14%

Cn1cnnc1CNC(=O)c1ccc(Br)cc1O
cytotoxicity at 10 µM: -4.06%

O=C(NCCOc1ccc(F)cc1)C1CCCN(C(=O)C2CC2)C1 (stereo not drawn)
cytotoxicity at 10 µM: 0.856%

CCOc1ccc(Cl)cc1CCNC(=O)Cn1ccccc1=O
cytotoxicity at 10 µM: 8%

O=C(c1coc(-c2ccccc2)n1)N1CCCC1
cytotoxicity at 10 µM: 5.47%

Cc1cccc(C(=O)NCC2CCS(=O)(=O)C2)n1 (stereo not drawn)
cytotoxicity at 10 µM: -6.21%

Clc1ccccc1CNC(Cn1cncn1)c1ccccc1 (stereo not drawn)
cytotoxicity at 10 µM: -2.88%

CC(C)c1nc(C2CCCN(C(=O)CS(=O)(=O)C(C)C)C2)no1 (stereo not drawn)
cytotoxicity at 10 µM: 8.75%

Cc1nc(NC(=O)C(C)N2CCN(c3ncccn3)CC2)sc1C (stereo not drawn)
cytotoxicity at 10 µM: 4.79%

Cc1nn(C)c(N2CCCN(C)CC2)c1CNC(=O)C(C)(C)C
cytotoxicity at 10 µM: -12%

CCc1cccc(NC(=O)NC2CCc3nc(C)nn3C2)c1 (stereo not drawn)
cytotoxicity at 10 µM: -12.5%

CN1CC(C(=O)NC(C)(C)CNC(=O)OC(C)(C)C)CC1=O (stereo not drawn)
cytotoxicity at 10 µM: -3.88%

O=S(=O)(c1ccc(F)cc1)N1CCN(CCCn2ccnc2)CC1
cytotoxicity at 10 µM: -5.63%

O=C(NC1CCS(=O)(=O)C1)c1ccc(-c2ccc(F)cc2)s1 (stereo not drawn)
cytotoxicity at 10 µM: -2.32%

Cc1cc(CNC(=O)C2CCCN2C(=O)OC(C)(C)C)no1 (stereo not drawn)
cytotoxicity at 10 µM: -4.12%

O=C(NC1CC1)C1CCCN1c1ncnc2ccsc12 (stereo not drawn)
cytotoxicity at 10 µM: -5.2%

CC(C)CC(C#N)NC(=O)COC1CCCCC1 (stereo not drawn)
cytotoxicity at 10 µM: 5.42%

Cc1ccc(CCNC(=O)c2cccnc2)o1
cytotoxicity at 10 µM: -0.996%

O=C(NCCNc1ccc(Br)cn1)c1ccc(O)cc1
cytotoxicity at 10 µM: 0.612%

Cc1n[nH]c(C2CN(C(=O)c3ccn(C)c(=O)c3)CCO2)n1 (stereo not drawn)
cytotoxicity at 10 µM: -5.3%

CC(=O)NC(c1cc(F)ccc1F)C1CC1 (stereo not drawn)
cytotoxicity at 10 µM: -1.99%

Cc1cccc(C(=O)N2CCN(CCOC(C)C)CC2)n1
cytotoxicity at 10 µM: -0.0394%

NC(=O)CCSc1n[nH]c(-c2ccc3c(c2)CCC3)n1
cytotoxicity at 10 µM: -0.302%

CC(C)N(Cc1ccccc1)Cc1csc(-c2ncccn2)n1
cytotoxicity at 10 µM: 7.76%

CC(=O)N(CCc1nc(-c2cc(C(N)=O)co2)cs1)C(C)C
cytotoxicity at 10 µM: -4.91%

CC1(c2ccc(Br)cc2)CC(=O)N(CCC(N)=O)C1=O (stereo not drawn)
cytotoxicity at 10 µM: -3.74%

Cc1ccc(CN(C)C)cc1NC(=O)C1CC1
cytotoxicity at 10 µM: 1.32%

CNC(=O)COc1c(C(C)=O)ccc(Cl)c1Cl
cytotoxicity at 10 µM: -0.769%

CCN(CCNC(=O)C1CCN(C(C)=O)CC1)c1ccccc1C
cytotoxicity at 10 µM: -6.19%

CN(C)c1ccc(NC(=O)N2CCCC2c2ccsc2)cn1 (stereo not drawn)
cytotoxicity at 10 µM: -7.81%

CCc1noc(CS(=O)(=O)c2cccc(OC)c2)n1
cytotoxicity at 10 µM: 6.7%

CN(C)c1ccc(NC(=O)N2CCCCC2c2ncc[nH]2)cn1 (stereo not drawn)
cytotoxicity at 10 µM: -1.78%

O=C(CCc1ccco1)Nc1ncn(CC(=O)N2CCCCCC2)n1
cytotoxicity at 10 µM: -2.29%

Cc1nc(S(=O)(=O)N2CCSCC2)cn1C
cytotoxicity at 10 µM: -9.09%

Cc1ccc(OCC(=O)NCc2ccccc2F)nc1
cytotoxicity at 10 µM: -12%

O=C(Nc1nc(-c2ccccc2)ns1)N1CCC(F)CC1
cytotoxicity at 10 µM: -137%

CCc1nc(N2CCC3(CC2)OCCCC3O)ncc1C (stereo not drawn)
cytotoxicity at 10 µM: 7.41%

COCC1CCN(C(=O)c2cn(Cc3ccccc3C(F)(F)F)nn2)C1 (stereo not drawn)
cytotoxicity at 10 µM: 6.86%

Cc1ccc2c(c1)c(CNC(=O)C1CCN(C(=O)C3CC3)CC1)nn2C
cytotoxicity at 10 µM: -0.687%

CCn1c(C2CCCN(Cc3ccc(OC)c(C)c3C)C2)nn(C)c1=O (stereo not drawn)
cytotoxicity at 10 µM: 5.52%

CCCn1ncc(C(=O)N2CCN(C(=O)c3ccc[nH]3)CC2)c1C
cytotoxicity at 10 µM: -151%

CCn1nc(C)c(C(C)Nc2cc(C3CCNCC3)nc(C)n2)c1C (stereo not drawn)
cytotoxicity at 10 µM: 2.38%

COc1nccnc1N1CCN(Cc2ccc(F)cc2)C(=O)C1
cytotoxicity at 10 µM: 1.27%

CCCOCCn1ncc(N2CCCC2)cc1=O
cytotoxicity at 10 µM: -10.7%

CCc1cc(CN(C)C(=O)c2cnn[nH]2)on1
cytotoxicity at 10 µM: 7.48%

CCOCC(=O)N1CCC(c2nc(-c3cccnn3)no2)CC1
cytotoxicity at 10 µM: -3.3%

Cn1c(-c2ccccc2Cl)nc2cc(C(=O)NCC3(CO)CC3)cnc21
cytotoxicity at 10 µM: -4.33%

Cn1c(-c2ccccc2Cl)nc2cc(C(=O)NCCOCCO)cnc21
cytotoxicity at 10 µM: -0.951%

COc1ccnc(CNc2cc(C3CC3)ncn2)c1
cytotoxicity at 10 µM: -7.64%

CN(Cc1cc(-c2ccccc2)no1)Cc1nccn1C
cytotoxicity at 10 µM: -2.27%

O=C(N1CCOCC1)N1CC[C@@](O)(c2ccccc2)[C@H]2CCCC[C@@H]21
cytotoxicity at 10 µM: -1.11%

CN(C)CC(C)(C)CN1CCC(c2ccnc(-c3cccc(O)c3)c2)C1 (stereo not drawn)
cytotoxicity at 10 µM: 3.36%

CCNc1ccnc(NCc2cn3nc(C)sc3n2)n1
cytotoxicity at 10 µM: -3.41%

Cc1cc(C)n(CC(C)NCc2nncn2C2CCCCC2)n1 (stereo not drawn)
cytotoxicity at 10 µM: -3.26%

CO[C@H]1CN(C(=O)c2ccc(-c3cc[nH]n3)cc2)CC[C@H]1N
cytotoxicity at 10 µM: 5.29%

CCC(=O)c1ccc(OCC(=O)NC(C)c2nnn[nH]2)cc1 (stereo not drawn)
cytotoxicity at 10 µM: -1.62%

CN(CCN1CCCCCC1)C(=O)c1c(O)cccc1O
cytotoxicity at 10 µM: -7.08%

CCCOC(C)C(=O)N1CCC(O)(c2ccc3nc(C)ccc3c2)CC1 (stereo not drawn)
cytotoxicity at 10 µM: 1.12%

O=C(Nc1ccc(S(=O)(=O)Nc2c(F)cccc2F)cc1)N1CCCC1
cytotoxicity at 10 µM: 5.66%

O=C(c1ccc(C2CCCO2)s1)N1CCOCC1 (stereo not drawn)
cytotoxicity at 10 µM: 10.3%

CCc1cc(N2CCNCC2)n2nc(C)c(C)c2n1
cytotoxicity at 10 µM: -2.59%

CCOC(=O)C1CCCN(c2ccc(-c3nc(C)no3)cn2)C1 (stereo not drawn)
cytotoxicity at 10 µM: -3.74%

Cc1cc(C(=O)N2CCCC(C)C2)ccc1NCC(=O)N1CCOCC1 (stereo not drawn)
cytotoxicity at 10 µM: -0.153%

Cc1ccc(NC2CCN(C(=O)CCc3nccs3)CC2)nn1
cytotoxicity at 10 µM: -9.93%

Cc1ccc(-c2nnc(CN3CCCC(Cn4cncn4)C3)o2)cc1 (stereo not drawn)
cytotoxicity at 10 µM: -9.07%

Cc1cnn(CC(=O)NCC2CCN(c3cc(Cl)ccc3C)C2)c1 (stereo not drawn)
cytotoxicity at 10 µM: -3.92%

CC(O)CN1CCC(CNCc2ccccc2Cl)CC1 (stereo not drawn)
cytotoxicity at 10 µM: -11.9%

Cc1nn(C)c(C)c1C1CCCN1CC(=O)Nc1ccc(Cl)cn1 (stereo not drawn)
cytotoxicity at 10 µM: -7.1%

CC(C)Oc1ncccc1CNC(=O)c1ccccn1
cytotoxicity at 10 µM: -21.3%

CCc1n[nH]c(C2CN(C(=O)c3cnc(C)nc3CC)CCO2)n1 (stereo not drawn)
cytotoxicity at 10 µM: -3.39%

Cc1cc(C)n(CC2CN(Cc3nc(C)c(C)o3)CCO2)n1 (stereo not drawn)
cytotoxicity at 10 µM: 4.17%

COc1ccnc(N2CCN(C(=O)Cc3ccsc3)CC2)n1
cytotoxicity at 10 µM: -3%

COc1c(CNCC(O)c2cccc(F)c2)c(C)nn1C (stereo not drawn)
cytotoxicity at 10 µM: -6.41%

CC(C(=O)Nc1ccnn1C(C)C)N1CCCN(c2nccs2)CC1 (stereo not drawn)
cytotoxicity at 10 µM: -9.39%

Cc1ccc(CN(C)Cc2nc3c(cnn3C)c(=O)[nH]2)o1
cytotoxicity at 10 µM: -0.972%

O=C1CCC2(CCC(NC3CCOCC3)CC2)N1Cc1ccccc1 (stereo not drawn)
cytotoxicity at 10 µM: -0.0368%

O=C(CN1CC(c2nc(C3CC3)no2)C1)NCc1ccc(F)cc1
cytotoxicity at 10 µM: 0.291%

Cc1ccc(CN2CCCn3cnc(COCC4CC4)c3C2)o1
cytotoxicity at 10 µM: 8.82%

c1cnc(N2CCOCC3(CN(Cc4ccsc4)CCO3)C2)nc1 (stereo not drawn)
cytotoxicity at 10 µM: 5.83%

CC(C)n1cnc2c1C(C(=O)N1CCOCC1)N(CC1CC1)CC2 (stereo not drawn)
cytotoxicity at 10 µM: 7.98%

Cc1cnc(N2CCC3(C2)C(=O)N(C)CCN3Cc2cccnc2)nc1 (stereo not drawn)
cytotoxicity at 10 µM: -6.98%

CC(C)(CNCc1ccc(OCc2cscn2)cc1)C(N)=O
cytotoxicity at 10 µM: -137%

CCOCC1CN(C(=O)c2ccncc2)Cc2nn(C)cc21 (stereo not drawn)
cytotoxicity at 10 µM: -5.82%

O=C(C1CC1)N1CC[C@@H]2[C@H](CC1)N(Cc1cccnc1)CCS2(=O)=O
cytotoxicity at 10 µM: -1.84%

O=C(C1CCC1)N1C[C@H]2CC[C@@H](C1)N(S(=O)(=O)c1ccccc1)C2
cytotoxicity at 10 µM: -10%

O=C1CCC2(CCC(NC(=O)NCc3ccccc3)CC2)N1 (stereo not drawn)
cytotoxicity at 10 µM: -0.0957%

O=C(c1cccnc1)N1C[C@H]2CC[C@@H](C1)N(Cc1cccc(Cl)c1F)C2
cytotoxicity at 10 µM: -9.24%
